Results as given in ChEMBL document CHEMBL1129931, “Structure-activity studies on 2-methyl-3-(2(S)-pyrrolidinylmethoxy) pyridine (ABT-089): an orally bioavailable 3-pyridyl ether nicotinic acetylcholine receptor ligand with cognition-enhancing properties” (J Med Chem, 1997).
Calls of active or inactive are those of the source. No cut-off for these calls is given here.

What was measured:
[1] = system: Mus musculus; assay: Minimum dose of the drug (intraperitoneal) required that elicited a statistically significant response in mouse inhibitory avoidance assay; assay type: functional
In short: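 Mice were dosed ip 15 min before training in a dark-light chamber, where entering the dark side was paired with a mild foot shock. The index of memory was latency to enter the dark chamber in a later test session.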

[2] = system: Mus musculus; assay: Minimum dose of the drug (intraperitoneal) required for elicited a statistically significant response in hypothermia assay; assay type: functional
In short: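 Body temperature was taken by rectal probe inserted 3 cm, about 20 min after ip injection. The same mice had just completed a 15-min open-field activity session.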

[3] = system: Mus musculus; assay: Minimum dose of the drug (intraperitoneal) required elicited a statistically significant response in locomotor activity assay; No significant effect at (0.0062-6.2) dose range; assay type: functional, organism-based
[4] = system: Mus musculus; assay: Minimum dose of the drug (intraperitoneal) required for elicited a statistically significant response in seizure assay; assay type: functional
[5] = system: IMR-32; assay: The maximal efficacy relative to 100 uM nicotine; assay type: functional, Homo sapiens
[6] = Half-life was measured in (in vitro) dog liver slice experiments following intravenous administration to dogs; assay type: ADME, organism-based, Canis lupus familiaris; details: in vivo
In short: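 Beagle dogs were fasted overnight, with water available. They received 500 nmol/kg as a slow iv bolus into the saphenous vein. Jugular blood was sampled over 8 h, and plasma parent drug was measured by reverse-phase HPLC (electrochemical or derivatization/fluorescence detection).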

[7] = Oral bioavailability in dog; assay type: ADME, organism-based, Canis lupus familiaris; details: in vivo
In short: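 Fasted beagle dogs (n = 3–6) received 500 nmol/kg by oral gavage or slow iv bolus. Jugular plasma was sampled over 8 h, and parent drug was measured by reverse-phase HPLC. Bioavailability is reported as mean ± SEM.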

[8] = system: IMR-32; assay: Concentration required to elicit ganglionic receptors measured using [86Rb+] flux functional assay in a human neuroblastoma-derived IMR-32 cell line; assay type: cell-based
In short: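 Ganglionic-type (α3-containing) receptor function assessed as 86Rb+ flux in human neuroblastoma IMR-32 cells; EC50 reported as mean ± SEM, n = 3–5.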

[9] = molecular target: Neuronal acetylcholine receptor subunit alpha-7 (Homo sapiens, UniProt P36544); assay: Bindind affinity value obtained by measuring the displacement of radioligand [125I]alpha-bungarotoxin from K-28 cells stably express human Nicotinic acetylcholine receptor alpha7; assay type: cell-based
Sequence of Neuronal acetylcholine receptor subunit alpha-7 (P36544 whole entry): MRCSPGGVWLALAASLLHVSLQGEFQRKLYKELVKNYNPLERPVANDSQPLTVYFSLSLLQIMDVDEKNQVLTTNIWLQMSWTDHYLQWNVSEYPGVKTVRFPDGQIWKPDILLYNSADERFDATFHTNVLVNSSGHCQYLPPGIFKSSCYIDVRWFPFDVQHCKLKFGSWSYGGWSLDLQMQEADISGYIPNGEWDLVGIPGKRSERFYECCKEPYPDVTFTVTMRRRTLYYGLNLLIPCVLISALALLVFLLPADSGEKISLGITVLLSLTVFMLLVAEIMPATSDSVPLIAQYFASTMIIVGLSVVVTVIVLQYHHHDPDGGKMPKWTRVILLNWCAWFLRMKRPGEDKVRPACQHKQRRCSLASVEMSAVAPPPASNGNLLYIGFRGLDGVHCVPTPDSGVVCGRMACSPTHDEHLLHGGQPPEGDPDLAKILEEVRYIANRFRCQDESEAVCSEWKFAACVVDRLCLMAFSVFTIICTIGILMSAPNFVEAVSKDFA

[10] = Half-life was measured in (in vitro) dog liver slice experiments; assay type: ADME, Canis lupus familiaris; details: dog liver slices
In short: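 Compounds at a final 12 μg/mL were incubated with dog liver slices at 37 °C for times up to 24 h. Medium was removed and frozen, then parent compound was quantified by HPLC. Half-life and % remaining at 24 h were reported.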

[11] = molecular target: Neuronal acetylcholine receptor; assay: Binding affinity value obtained by measuring the displacement of radioligand [3H](-)-cytisine from a preparation of whole rat brain
[12] = molecular target: Neuronal acetylcholine receptor; assay: Binding affinity value obtained by measuring the displacement of radioligand [3H](-)-cytisine from whole rat brain Nicotinic acetylcholine receptor

Compound	EDmin [1]	EDmin [2]	EDmin [3]	EDmin [4]	Max [5]	half-life [6]	bioavailability [7]	EC50 [8]	Ki [9]	half-life [10]	Ki [11]	Ki [12]
Cc1ncccc1OC[C@@H]1CCCN1 [POZANICLINE]	0.62 µM/kg	>62 µM/kg	inactive	774 µM/kg	8%	1.6 h	61.5%	150 µM	> 10 µM	> 24 h		
CN1CCC[C@H]1COc1cccnc1					100%			63 µM	1.53 µM		0.00028 µM	
Cc1ncccc1OC[C@@H]1CCCN1C					29%	0.31 h	5.8%	25 µM	> 10 µM	9 h		
Cc1ncccc1OC[C@H]1CCCN1					11%	1.4 h	66%	50 µM	> 10 µM	> 24 h		
Cc1ncccc1OC[C@H]1CCCN1C						0.61 h	4.9%		> 10 µM	8.5 h		3 µM
CN1CCC[C@H]1c1cccnc1 [NICOTINE]	0.62 µM/kg	6.2 µM/kg		41 µM/kg	100%							
Cc1cc([C@@H]2CCCN2C)on1 [ABT-418]	0.062 µM/kg	19 µM/kg		62 µM/kg	85%	0.21 h	1.2%	64 µM	4.05 µM	3 h		
